Laboratory results: ChEMBL document CHEMBL6109171, “Design, Synthesis, and Evaluation of a New Fluorescent Ligand for the M2 Muscarinic Acetylcholine Receptor” (ACS Med Chem Lett, 2025)
The source made the active and inactive calls. No cut-off for these calls is given here.

Key:
[1] = Photostability of compound in PBS buffer at 4 W/450 nm measured after 10 mins; type: physicochemical
In short: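 Probe in PBS (pH 7) under continuous light (4 W, 450 nm); fluorescence intensity was followed over irradiation time up to 10 min.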

[2] = molecular target: T1, Muscarinic acetylcholine receptor M2 (Homo sapiens) (UniProt P08172); assay: Binding affinity to N-terminal human M2 receptor expressed in HEK293T cell pretreated for 5 mins in presence of atropine by BRET assay; type: cell-based; conditions: filed as antagonist, dose <= 1000.0 nM
T1 sequence (whole entry): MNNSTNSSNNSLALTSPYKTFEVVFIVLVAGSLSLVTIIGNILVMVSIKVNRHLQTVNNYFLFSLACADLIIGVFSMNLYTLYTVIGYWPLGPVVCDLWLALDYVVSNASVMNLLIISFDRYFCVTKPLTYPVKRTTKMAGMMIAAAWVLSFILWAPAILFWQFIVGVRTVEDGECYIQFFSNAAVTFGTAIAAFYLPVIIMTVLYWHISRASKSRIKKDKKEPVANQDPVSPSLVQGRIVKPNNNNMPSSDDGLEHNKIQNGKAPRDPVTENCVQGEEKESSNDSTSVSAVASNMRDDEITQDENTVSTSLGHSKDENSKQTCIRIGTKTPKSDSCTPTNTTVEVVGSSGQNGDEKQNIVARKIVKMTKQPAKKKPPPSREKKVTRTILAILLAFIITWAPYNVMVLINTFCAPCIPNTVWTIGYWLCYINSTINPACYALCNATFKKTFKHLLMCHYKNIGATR

[3] = molecular target: T1, Muscarinic acetylcholine receptor M2 (Homo sapiens); assay: Binding affinity to human M2 receptor expressed in HEK293T cells by confocal microscopic analysis; type: cell-based
[4] = molecular target: T1, Muscarinic acetylcholine receptor M2 (Homo sapiens); assay: Binding affinity to human M2 receptor expressed in HEK293T cells measured for 3 min by confocal microscopic analysis; type: cell-based; conditions: filed as antagonist
[5] = molecular target: T1, Muscarinic acetylcholine receptor M2 (Homo sapiens); assay: Binding affinity to human M2 receptor expressed in HEK293T cells by two-photon microscopic analysis; type: cell-based; conditions: filed as antagonist
[6] = molecular target: T1, Muscarinic acetylcholine receptor M2 (Homo sapiens); assay: Binding affinity to human M2 receptor expressed in HEK293T cell membrane cells by STED microscopic analysis; type: cell membranes; conditions: filed as antagonist
[7] = molecular target: T2, Muscarinic acetylcholine receptor M2 (Homo sapiens, UniProt P08172); assay: Displacement of [3H]-NMS from human muscarinic M2 receptor expressed in CHO cells; type: cell-based
T2 sequence (P08172 whole entry): T1 sequence (whole entry)
In short: (§1)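 Membranes from CHO cells transfected with human M1–M5 receptors; competition binding against the orthosteric antagonist [3H]-N-methylscopolamine. Ki values were taken from the competition curves. Ratios divide the Ki at M1, M3, M4 or M5 by the Ki at M2 from the same assay.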

[8] = molecular target: Muscarinic acetylcholine receptors; M1 & M2 (Homo sapiens) (UniProt P11229+P08172); assay: Selectivity ratio of Ki for displacement of [3H]-NMS from human muscarinic M1 receptor to Ki for displacement of [3H]-NMS from human muscarinic M2 receptor; type: protein assay; in short: as §1
[9] = molecular target: Muscarinic acetylcholine receptors; M2 & M3 (Homo sapiens) (UniProt P20309+P08172); assay: Selectivity ratio of Ki for displacement of [3H]-NMS from human muscarinic M3 receptor to Ki for displacement of [3H]-NMS from human muscarinic M2 receptor; type: protein assay; in short: as §1
[10] = molecular target: Muscarinic acetylcholine receptor M2 and M4 (Homo sapiens) (UniProt P08173+P08172); assay: Selectivity ratio of Ki for displacement of [3H]-NMS from human muscarinic M4 receptor to Ki for displacement of [3H]-NMS from human muscarinic M2 receptor; type: protein assay; in short: as §1
[11] = molecular target: Muscarinic acetylcholine receptor M2 and M5 (Homo sapiens) (UniProt P08172+P08912); assay: Selectivity ratio of Ki for displacement of [3H]-NMS from human muscarinic M5 receptor to Ki for displacement of [3H]-NMS from human muscarinic M2 receptor; type: protein assay; in short: as §1
Chain of Muscarinic acetylcholine receptor M2 and M5 (Homo sapiens) (P08912 whole entry, looked up, one chain of several): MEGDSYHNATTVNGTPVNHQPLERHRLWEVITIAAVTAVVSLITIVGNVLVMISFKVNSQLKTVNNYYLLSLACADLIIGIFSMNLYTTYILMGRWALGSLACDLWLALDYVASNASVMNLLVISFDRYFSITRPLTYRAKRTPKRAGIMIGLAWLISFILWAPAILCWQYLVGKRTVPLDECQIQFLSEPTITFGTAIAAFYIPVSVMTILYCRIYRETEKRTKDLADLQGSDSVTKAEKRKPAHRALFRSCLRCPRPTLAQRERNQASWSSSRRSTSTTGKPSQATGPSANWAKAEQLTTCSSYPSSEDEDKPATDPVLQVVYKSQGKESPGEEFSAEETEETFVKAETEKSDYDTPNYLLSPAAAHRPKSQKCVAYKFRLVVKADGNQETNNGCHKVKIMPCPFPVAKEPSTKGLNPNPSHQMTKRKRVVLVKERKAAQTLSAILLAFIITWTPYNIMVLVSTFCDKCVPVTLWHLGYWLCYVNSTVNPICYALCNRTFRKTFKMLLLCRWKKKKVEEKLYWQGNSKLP

[12] = Selectivity ratio of Ki for binding affinity to M1 receptor (unknown origin) to Ki for displacement of [3H]-Pirenzepine from human muscarinic M2 receptor
[13] = Selectivity ratio of Ki for binding affinity to M3 receptor (unknown origin) to Ki for displacement of [3H]-Pirenzepine from human muscarinic M2 receptor
[14] = Selectivity ratio of Ki for binding affinity to M4 receptor (unknown origin) to Ki for displacement of [3H]-Pirenzepine from human muscarinic M2 receptor
[15] = Selectivity ratio of Ki for binding affinity to M5 receptor (unknown origin) to Ki for displacement of [3H]-Pirenzepine from human muscarinic M2 receptor
[16] = molecular target: T1, Muscarinic acetylcholine receptor M2 (Homo sapiens); conditions: HEK293T, filed as antagonist

## O=C(CCOCCOCCNC(=O)c1ccc(-c2c3cc(F)c(=O)cc-3oc3cc(O)c(F)cc23)c(C(=O)O)c1)NCCOCCOCCNc1ccccc1C(=O)N1CCC(N2CCC(Cc3ccc(S(=O)(=O)c4cccc(Cl)c4)cc3)CC2)CC1
[1]
  Stability: Stable
[2]
  Activity: Dose-dependent-effect
[3]
  Activity: inactive
[4]
  Activity: Active
[5]
  Activity: Active
[6]
  Activity: Active

## CN(C)c1ccc2c(-c3ccc(C(=O)NCCNC(=O)CCc4cn(CCCCC5CCN(CC(=O)N6c7ccccc7NC(=O)c7ccccc76)CC5)cn4)cc3C(=O)[O-])c3ccc(=[N+](C)C)cc-3oc2c1
[7]
  Ki: 1.7 nM
[8]
  Ratio Ki: 3.4
[9]
  Ratio Ki: 72.4
[10]
  Ratio Ki: 2
[11]
  Ratio Ki: 155

## Cc1cc(/C=C/C=C/c2ccc(N(C)C)cc2)cc(C)[n+]1CCN1CCN(CCCCC2CCN(CC(=O)N3c4ccccc4NC(=O)c4ccccc43)CC2)CC1
[7]
  Ki: 3.2 nM
[8]
  Ratio Ki: 4
[9]
  Ratio Ki: 50.1
[10]
  Ratio Ki: 3.2
[11]
  Ratio Ki: 126

## Cc1cc(/C=C/C=C/c2ccc(N(C)C)cc2)cc(C)[n+]1CCNC(=O)CCc1cn(CCCCC2CCN(CC(=O)N3c4ccccc4NC(=O)c4ccccc43)CC2)cn1
[7]
  Ki: 0.9 nM
[8]
  Ratio Ki: 5.4
[9]
  Ratio Ki: 93.3
[10]
  Ratio Ki: 4.7
[11]
  Ratio Ki: 77.6

## CN(C)c1ccc2c(-c3ccc(C(=O)NCCN4CCN(CCCCC5CCN(CC(=O)N6c7ccccc7NC(=O)c7ccccc76)CC5)CC4)cc3C(=O)[O-])c3ccc(=[N+](C)C)cc-3oc2c1
[7]
  Ki: 0.2 nM
[8]
  Ratio Ki: 10.7
[9]
  Ratio Ki: 339
[10]
  Ratio Ki: 4.1
[11]
  Ratio Ki: 741

## CCN(CC)CC1CCCCN1CC(=O)N1c2ccccc2C(=O)Nc2cccnc21 (stereo not given)
[12]
  Ratio Ki: 7
[13]
  Ratio Ki: 16
[14]
  Ratio Ki: 4
[15]
  Ratio Ki: 44

## Nc1ccccc1C(=O)N1CCC(N2CCC(Cc3ccc(S(=O)(=O)c4cccc(Cl)c4)cc3)CC2)CC1
[16]
  Ka: 8.06 10^3/s/M

## CC1(C)C(/C=C/C=C/C=C2/N(CCCCCC(=O)NCCNC(=O)CCc3cn(CCCCC4CCN(CC(=O)N5c6ccccc6NC(=O)c6ccccc65)CC4)cn3)c3cccc(S(=O)(=O)O)c3C2(C)C)=[N+](CCCCS(=O)(=O)[O-])c2ccccc21
[7]
  Ki: 0.8 nM
[8]
  Ratio Ki: 6.3
[9]
  Ratio Ki: 200
[10]
  Ratio Ki: 39.8
[11]
  Ratio Ki: 200

## Cc1cc(/C=C/c2cc3c4c(c2)CCCN4CCC3)cc(C)[n+]1CCNC(=O)CCc1cn(CCCCC2CCN(CC(=O)N3c4ccccc4NC(=O)c4ccccc43)CC2)cn1
[7]
  Ki: 1.3 nM
[8]
  Ratio Ki: 5.2
[9]
  Ratio Ki: 51.3
[10]
  Ratio Ki: 1.9
[11]
  Ratio Ki: 30.1

## Cc1cc(/C=C/c2cc3c4c(c2)CCCN4CCC3)cc(C)[n+]1CCN1CCN(CCCCC2CCN(CC(=O)N3c4ccccc4NC(=O)c4ccccc43)CC2)CC1
[7]
  Ki: 1 nM
[8]
  Ratio Ki: 5
[9]
  Ratio Ki: 66
[10]
  Ratio Ki: 2.8
[11]
  Ratio Ki: 132

## O=C(CCCCCNC(=O)COc1ccc(/C=C/C2=[N+]3C(=Cc4ccc(-c5cccs5)n4[B-]3(F)F)C=C2)cc1)NCCNC(=O)CCc1cn(CCCCC2CCN(CC(=O)N3c4ccccc4NC(=O)c4ccccc43)CC2)cn1
[7]
  Ki: 0.7 nM
[8]
  Ratio Ki: 1.4
[9]
  Ratio Ki: 53.7
[10]
  Ratio Ki: 0.6
[11]
  Ratio Ki: 14.5

## CCCC(C)(C)C(=O)N(CC)CCCC1CCN(CC(=O)N2c3ccc(Cl)cc3C(=O)Nc3cccnc32)CC1
[12]
  Ratio Ki: 355
[13]
  Ratio Ki: 26
[14]
  Ratio Ki: 6
[15]
  Ratio Ki: 48
